Source: ChEMBL document CHEMBL4425120, “N1-Azinylsulfonyl-1H-indoles: 5-HT6 Receptor Antagonists with Procognitive and Antidepressant-Like Properties” (ACS Med Chem Lett, 2016)
Active and inactive are the calls of the source. No cut-off for these calls is given here.

Columns and labels:
Cytochrome P450 2D6 = Cytochrome P450 2D6 (Homo sapiens, UniProt P10635); test: Inhibition of human CYP2D6 expressed in supersomes assessed as bufuralol 1'-hydroxylation after 15 mins by HPLC analysis; type: ADME
Sequence of Cytochrome P450 2D6 (P10635 whole entry): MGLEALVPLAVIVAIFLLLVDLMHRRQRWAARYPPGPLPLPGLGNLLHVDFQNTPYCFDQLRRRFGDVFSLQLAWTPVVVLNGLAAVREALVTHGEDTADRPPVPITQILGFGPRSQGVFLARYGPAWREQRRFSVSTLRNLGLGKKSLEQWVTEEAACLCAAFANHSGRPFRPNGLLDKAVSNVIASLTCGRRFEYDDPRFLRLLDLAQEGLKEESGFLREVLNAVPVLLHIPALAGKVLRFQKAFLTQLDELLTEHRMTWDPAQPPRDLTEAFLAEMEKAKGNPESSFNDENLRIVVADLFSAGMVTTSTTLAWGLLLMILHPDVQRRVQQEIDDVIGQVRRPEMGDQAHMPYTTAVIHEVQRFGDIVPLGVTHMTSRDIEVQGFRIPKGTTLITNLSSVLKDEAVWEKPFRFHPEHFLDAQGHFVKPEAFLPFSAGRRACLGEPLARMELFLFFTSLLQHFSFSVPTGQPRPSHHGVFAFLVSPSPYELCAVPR

[1] = Ratio of drug level in Wistar rat brain to plasma at 3 mg/kg, ip after 15 to 90 mins by LC-MS/MS analysis; type: ADME, organism-based; settings: read-out: BPR
Summary of the method: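 Male Wistar rats received a single 3 mg/kg i.p. dose. Brain and plasma drug levels were measured at 15, 30 and 90 min after dosing. Brain level is expressed as ng/g tissue, alongside the brain-to-plasma concentration ratio.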

[2] = Mutagenicity in Salmonella typhimurium TA98 at 0.2 to 16 ug/ml after 48 hrs by Ames test; type: toxicity; settings: salmonella enterica subsp. enterica serovar typhimurium
[3] = biological target: T1, 5-hydroxytryptamine receptor 1A (Homo sapiens, UniProt P08908); test: Displacement of [3H]-8-OH-DPAT from human 5-HT1A receptor expressed in HEK293 cells by microbeta liquid scintillation counting; type: cell-based
T1 sequence (P08908 whole entry): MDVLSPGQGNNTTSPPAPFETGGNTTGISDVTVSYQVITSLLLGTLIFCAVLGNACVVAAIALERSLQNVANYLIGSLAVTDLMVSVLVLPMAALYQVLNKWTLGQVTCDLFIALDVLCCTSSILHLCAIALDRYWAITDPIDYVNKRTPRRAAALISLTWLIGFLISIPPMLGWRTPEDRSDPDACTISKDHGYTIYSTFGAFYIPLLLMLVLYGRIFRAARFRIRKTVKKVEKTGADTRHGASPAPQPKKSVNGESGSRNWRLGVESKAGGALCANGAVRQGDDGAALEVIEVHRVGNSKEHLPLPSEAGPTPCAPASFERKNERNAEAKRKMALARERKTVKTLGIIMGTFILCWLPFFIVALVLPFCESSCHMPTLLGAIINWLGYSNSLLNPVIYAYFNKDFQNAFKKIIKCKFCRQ
Summary of the method: (§1)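 Ki values reported as the mean of two independent radioligand binding experiments.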

[4] = biological target: Sodium-dependent serotonin transporter (Homo sapiens) (UniProt P31645); test: Displacement of [3H]imipramine from human recombinant SERT expressed in CHO cells after 60 mins by scintillation counting; type: cell-based
[5] = Mutagenicity in Salmonella typhimurium TA100 at 0.2 to 16 ug/ml after 48 hrs by Ames test; type: toxicity; settings: salmonella enterica subsp. enterica serovar typhimurium
[6] = biological target: T2, 5-hydroxytryptamine receptor 6 (Homo sapiens, UniProt P50406); test: Antagonist activity at human recombinant 5-HT6 receptor expressed in CHO cells assessed as inhibition of serotonin-induced intracellular cAMP accumulation after 30 mins by HTRF assay; type: functional, cell-based
T2 sequence (P50406 whole entry): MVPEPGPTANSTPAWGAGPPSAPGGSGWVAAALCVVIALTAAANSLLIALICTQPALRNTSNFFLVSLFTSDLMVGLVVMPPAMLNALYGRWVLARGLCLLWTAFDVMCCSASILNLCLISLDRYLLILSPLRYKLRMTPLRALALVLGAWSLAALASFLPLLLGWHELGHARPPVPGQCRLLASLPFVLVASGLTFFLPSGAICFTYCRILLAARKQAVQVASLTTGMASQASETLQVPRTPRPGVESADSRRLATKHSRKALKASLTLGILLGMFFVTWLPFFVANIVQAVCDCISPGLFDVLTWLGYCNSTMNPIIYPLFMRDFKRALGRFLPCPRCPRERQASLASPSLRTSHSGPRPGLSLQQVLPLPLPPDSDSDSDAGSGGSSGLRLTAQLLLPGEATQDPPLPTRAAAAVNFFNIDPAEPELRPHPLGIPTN

Homo sapiens [7] = species on record: Homo sapiens; test: Selectivity ratio of Ki for human D2L receptor expressed in HEK293 cells to Ki for human 5-HT6 receptor expressed in HEK293 cells; type: cell-based
Homo sapiens [8] = species on record: Homo sapiens; test: Selectivity ratio of Ki for human 5-HT1A receptor expressed in HEK293 cells to Ki for human 5-HT6 receptor expressed in HEK293 cells; type: cell-based
[9] = Solubility of the compound at pH 7.4; type: physicochemical; settings: buffer
Cytochrome P450 2C9 = Cytochrome P450 2C9 (Homo sapiens, UniProt P11712); test: Inhibition of human CYP2C9 expressed in supersomes assessed as diclofenac 4'-hydroxylation after 15 mins by HPLC analysis; type: ADME
Sequence of Cytochrome P450 2C9 (P11712 whole entry): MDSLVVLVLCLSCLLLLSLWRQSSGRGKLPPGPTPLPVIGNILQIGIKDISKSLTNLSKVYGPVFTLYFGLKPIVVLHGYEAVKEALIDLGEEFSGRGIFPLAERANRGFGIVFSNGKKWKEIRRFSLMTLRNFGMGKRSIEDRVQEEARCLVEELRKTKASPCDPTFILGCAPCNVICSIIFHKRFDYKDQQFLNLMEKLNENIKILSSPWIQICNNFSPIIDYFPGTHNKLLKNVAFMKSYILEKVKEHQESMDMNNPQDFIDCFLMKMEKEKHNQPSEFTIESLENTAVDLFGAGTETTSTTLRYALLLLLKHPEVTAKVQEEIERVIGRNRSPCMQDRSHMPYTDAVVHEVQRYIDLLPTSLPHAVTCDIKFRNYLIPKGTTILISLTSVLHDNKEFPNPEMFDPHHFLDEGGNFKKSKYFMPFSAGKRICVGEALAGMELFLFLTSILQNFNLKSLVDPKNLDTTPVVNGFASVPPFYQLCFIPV

Cytochrome P450 2C19 = Cytochrome P450 2C19 (Homo sapiens, UniProt P33261); test: Inhibition of human CYP2C19 expressed in supersomes assessed as perazine N-demethylation after 15 mins by HPLC analysis; type: ADME
Sequence of Cytochrome P450 2C19 (P33261 whole entry): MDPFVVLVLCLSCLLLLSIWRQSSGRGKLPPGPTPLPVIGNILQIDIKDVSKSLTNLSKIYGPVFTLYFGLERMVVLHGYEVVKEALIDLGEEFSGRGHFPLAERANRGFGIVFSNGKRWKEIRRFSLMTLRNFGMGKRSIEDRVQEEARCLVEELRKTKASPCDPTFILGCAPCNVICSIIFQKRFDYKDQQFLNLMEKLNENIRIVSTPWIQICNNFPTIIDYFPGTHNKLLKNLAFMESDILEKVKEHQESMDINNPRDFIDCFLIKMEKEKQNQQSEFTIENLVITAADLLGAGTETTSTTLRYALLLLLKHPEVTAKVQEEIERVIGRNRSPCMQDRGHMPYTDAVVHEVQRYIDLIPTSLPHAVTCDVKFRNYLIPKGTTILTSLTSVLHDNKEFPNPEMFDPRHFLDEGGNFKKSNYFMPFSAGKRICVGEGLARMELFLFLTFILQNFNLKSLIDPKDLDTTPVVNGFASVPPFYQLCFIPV

[10] = biological target: Voltage-gated inwardly rectifying potassium channel KCNH2 (Homo sapiens, UniProt Q12809); test: Displacement of [3H]Dofetilide from human recombinant ERG expressed in HEK293 cells at 10 to 50 uM after 60 mins by scintillation counting; type: cell-based; settings: hek293, 1 h
[11] = biological target: Alpha-2C adrenergic receptor (Homo sapiens) (UniProt P18825); test: Displacement of [3H]RX 821002 from human recombinant adrenergic alpha 2C receptor expressed in CHO cells after 60 mins by scintillation counting; type: cell-based
[12] = biological target: 5-hydroxytryptamine receptor 2B (Homo sapiens) (UniProt P41595); test: Agonist activity at human recombinant 5-HT2B receptor expressed in HEK-293 cells assessed as IP1 accumulation at 1 uM after 30 mins by HTRF assay; type: functional, cell-based
Sequence of 5-hydroxytryptamine receptor 2B (Homo sapiens) (P41595 whole entry): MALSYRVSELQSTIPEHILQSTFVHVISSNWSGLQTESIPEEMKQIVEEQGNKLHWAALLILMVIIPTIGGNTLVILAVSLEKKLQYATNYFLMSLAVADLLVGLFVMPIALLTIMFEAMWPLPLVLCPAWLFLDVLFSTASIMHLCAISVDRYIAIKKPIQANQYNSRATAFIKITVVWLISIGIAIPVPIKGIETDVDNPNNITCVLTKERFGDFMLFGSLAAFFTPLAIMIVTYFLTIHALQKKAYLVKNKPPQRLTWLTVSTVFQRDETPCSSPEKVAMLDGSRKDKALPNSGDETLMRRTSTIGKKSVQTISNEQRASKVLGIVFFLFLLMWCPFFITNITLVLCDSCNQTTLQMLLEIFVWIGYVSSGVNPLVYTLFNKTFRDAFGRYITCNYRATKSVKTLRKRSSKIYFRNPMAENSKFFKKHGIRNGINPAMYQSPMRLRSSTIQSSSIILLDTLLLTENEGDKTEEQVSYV

[13] = biological target: Histamine H1 receptor (Homo sapiens) (UniProt P35367); test: Displacement of [3H]pyrilamine from human recombinant histamine H1 receptor expressed in HEK293 cells after 60 mins by scintillation counting.; type: cell-based
Sequence of Histamine H1 receptor (Homo sapiens) (P35367 whole entry): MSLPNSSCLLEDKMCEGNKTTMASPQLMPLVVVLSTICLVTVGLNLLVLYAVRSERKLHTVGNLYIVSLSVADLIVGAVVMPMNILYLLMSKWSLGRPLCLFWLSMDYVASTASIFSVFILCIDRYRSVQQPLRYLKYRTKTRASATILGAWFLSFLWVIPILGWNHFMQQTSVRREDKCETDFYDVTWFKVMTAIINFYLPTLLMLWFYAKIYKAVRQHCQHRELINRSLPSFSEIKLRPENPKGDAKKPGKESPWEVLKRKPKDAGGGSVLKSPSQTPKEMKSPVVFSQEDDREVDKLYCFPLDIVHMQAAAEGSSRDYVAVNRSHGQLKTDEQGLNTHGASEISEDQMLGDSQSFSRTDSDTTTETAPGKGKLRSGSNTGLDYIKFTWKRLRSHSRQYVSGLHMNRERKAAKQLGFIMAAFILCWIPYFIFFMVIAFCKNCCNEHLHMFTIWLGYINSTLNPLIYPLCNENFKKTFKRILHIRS

D(2) dopamine receptor = D(2) dopamine receptor (Homo sapiens, UniProt P14416); test: Displacement of [3H]-Raclopride from human D2L receptor expressed in HEK293 cells by microbeta liquid scintillation counting; type: cell-based; summary of the method: as §1
Sequence of D(2) dopamine receptor (P14416 whole entry): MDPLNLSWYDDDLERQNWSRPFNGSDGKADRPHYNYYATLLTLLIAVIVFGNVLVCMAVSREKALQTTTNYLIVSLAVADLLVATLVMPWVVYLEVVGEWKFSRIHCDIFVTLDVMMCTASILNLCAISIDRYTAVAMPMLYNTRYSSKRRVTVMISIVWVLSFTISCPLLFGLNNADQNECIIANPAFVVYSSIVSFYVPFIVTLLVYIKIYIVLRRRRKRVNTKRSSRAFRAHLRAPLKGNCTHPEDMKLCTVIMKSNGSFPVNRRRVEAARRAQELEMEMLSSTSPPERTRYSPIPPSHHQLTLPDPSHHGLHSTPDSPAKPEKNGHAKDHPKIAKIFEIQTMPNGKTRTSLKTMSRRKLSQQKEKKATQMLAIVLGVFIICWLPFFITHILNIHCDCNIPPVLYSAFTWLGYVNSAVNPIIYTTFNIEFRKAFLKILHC

Cytochrome P450 1A2 = Cytochrome P450 1A2 (Homo sapiens, UniProt P05177); test: Inhibition of human CYP1A2 expressed in supersomes assessed as caffeine 3-N-demethylation after 15 mins by HPLC analysis; type: ADME
Sequence of Cytochrome P450 1A2 (P05177 whole entry): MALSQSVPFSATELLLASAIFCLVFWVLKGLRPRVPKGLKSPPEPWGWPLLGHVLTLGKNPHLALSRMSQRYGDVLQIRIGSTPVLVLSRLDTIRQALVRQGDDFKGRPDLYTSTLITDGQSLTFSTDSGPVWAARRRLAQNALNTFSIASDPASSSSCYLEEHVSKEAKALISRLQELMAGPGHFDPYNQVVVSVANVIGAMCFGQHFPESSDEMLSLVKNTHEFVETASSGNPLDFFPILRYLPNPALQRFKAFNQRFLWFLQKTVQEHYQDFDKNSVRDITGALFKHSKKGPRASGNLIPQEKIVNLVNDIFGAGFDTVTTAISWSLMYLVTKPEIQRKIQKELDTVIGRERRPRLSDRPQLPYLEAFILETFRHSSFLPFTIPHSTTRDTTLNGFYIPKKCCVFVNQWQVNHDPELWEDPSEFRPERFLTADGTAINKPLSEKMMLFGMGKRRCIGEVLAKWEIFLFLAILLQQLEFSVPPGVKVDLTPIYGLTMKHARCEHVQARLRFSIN

[14] = biological target: 5-hydroxytryptamine receptor 7 (Homo sapiens, UniProt P34969); test: Displacement of [3H]-5-CT from human 5-HT7B receptor expressed in HEK293 cells by microbeta liquid scintillation counting; type: cell-based; summary of the method: as §1
Rattus norvegicus [15] = test: Antidepressant activity in Sprague-Dawley rat assessed as reduction in immobility time at 0.3 mg/kg, ip adminstered 60 mins prior to testing measured for 5 mins by forced swimming test; type: functional, organism-based
Summary of the method: (§2)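 Modified forced swim test in rats with i.p. dosing. Immobility time and climbing time were scored. Data are mean ± SEM, n = 7–8 animals per group, compared against the vehicle-treated group.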

[16] = Solubility of the compound at pH 2; type: physicochemical; settings: buffer
[17] = Intrinsic clearance in rat liver microsomes at 20 uM after 15 mins in presence of NADPH-regenerating system by UPLC/MS analysis; type: ADME, Microsome; settings: read-out: CLH
[18] = biological target: Muscarinic acetylcholine receptor M1 (Homo sapiens) (UniProt P11229); test: Displacement of [3H]pirenzepine from human recombinant muscarinic M1 receptor expressed in CHO cells after 60 mins by scintillation counting; type: cell-based
Sequence of Muscarinic acetylcholine receptor M1 (Homo sapiens) (P11229 whole entry): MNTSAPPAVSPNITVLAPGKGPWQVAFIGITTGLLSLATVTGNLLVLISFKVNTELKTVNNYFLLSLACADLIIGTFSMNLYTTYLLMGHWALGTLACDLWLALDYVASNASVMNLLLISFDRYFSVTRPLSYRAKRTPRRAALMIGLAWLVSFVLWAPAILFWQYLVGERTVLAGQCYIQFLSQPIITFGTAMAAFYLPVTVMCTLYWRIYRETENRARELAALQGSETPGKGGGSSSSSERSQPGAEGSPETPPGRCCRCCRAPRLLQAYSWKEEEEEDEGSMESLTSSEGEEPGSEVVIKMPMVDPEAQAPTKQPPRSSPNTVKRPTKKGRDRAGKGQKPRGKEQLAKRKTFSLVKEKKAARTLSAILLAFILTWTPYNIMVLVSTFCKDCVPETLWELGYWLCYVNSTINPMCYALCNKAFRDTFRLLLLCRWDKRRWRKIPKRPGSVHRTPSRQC

D(3) dopamine receptor = D(3) dopamine receptor (Homo sapiens, UniProt P35462); test: Displacement of [3H]-methyl-spiperone from human recombinant dopamine D3 receptor expressed in CHO cells after 60 mins by scintillation counting; type: cell-based
[19] = Mutagenicity in Salmonella typhimurium TA1537 at 0.2 to 16 ug/ml after 48 hrs by Ames test; type: toxicity; settings: salmonella enterica subsp. enterica serovar typhimurium
Homo sapiens [20] = species on record: Homo sapiens; test: Selectivity ratio of Ki for human 5-HT2A receptor expressed in HEK293 cells to Ki for human 5-HT6 receptor expressed in HEK293 cells; type: cell-based
Rattus norvegicus [21] = test: Antidepressant activity in Sprague-Dawley rat assessed as increase in climbing time at 0.3 mg/kg, ip adminstered 60 mins prior to testing measured for 5 mins by forced swimming test; type: functional, organism-based; summary of the method: as §2
[22] = biological target: 5-hydroxytryptamine receptor 2C (Homo sapiens) (UniProt P28335); test: Displacement of [3H]mesulergine from human recombinant 5-HT2C receptor expressed in HEK293 cells after 120 mins by scintillation counting; type: cell-based
Sequence of 5-hydroxytryptamine receptor 2C (Homo sapiens) (P28335 whole entry): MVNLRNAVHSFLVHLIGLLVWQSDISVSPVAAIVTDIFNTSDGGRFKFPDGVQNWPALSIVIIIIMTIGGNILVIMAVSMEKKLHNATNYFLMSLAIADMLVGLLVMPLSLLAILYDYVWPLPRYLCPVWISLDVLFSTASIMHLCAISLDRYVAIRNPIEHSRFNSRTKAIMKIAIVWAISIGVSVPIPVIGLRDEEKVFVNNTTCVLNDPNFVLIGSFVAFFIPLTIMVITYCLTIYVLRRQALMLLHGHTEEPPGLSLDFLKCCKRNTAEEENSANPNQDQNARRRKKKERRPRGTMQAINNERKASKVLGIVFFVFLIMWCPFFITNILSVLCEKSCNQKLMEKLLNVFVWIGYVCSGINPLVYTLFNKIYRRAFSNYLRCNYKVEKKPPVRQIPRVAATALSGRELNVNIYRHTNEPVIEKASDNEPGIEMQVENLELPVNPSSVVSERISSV

[23] = Mutagenicity in Salmonella typhimurium TA1535 at 0.2 to 16 ug/ml after 48 hrs by Ames test; type: toxicity; settings: salmonella enterica subsp. enterica serovar typhimurium
[24] = biological target: T2, 5-hydroxytryptamine receptor 6; test: Displacement of [3H]-LSD from human 5-HT6 receptor expressed in HEK293 cells by microbeta liquid scintillation counting; type: cell-based; summary of the method: as §1

In the case of `COc1ccc2c(c1)c(C1=CCNCC1)cn2S(=O)(=O)c1ccc2cccnc2c1`, the IC50 (Cytochrome P450 2D6) is reported as > 100 µM, the Kp [1] is reported as 0.1 to 0.6 and the Activity [2] is reported as “Non-Toxic”. The Ki [3] was 5.04 µM, the inhibition [4] was 4% and the Activity [5] was “Non-Toxic”. The Kb [6] was 0.0044 µM, the Ratio Ki (Homo sapiens [7]) was 70 and the Ratio Ki (Homo sapiens [8]) was 70. The solubility [9] was > 5000 µg/mL, the IC50 (Cytochrome P450 2C9) was > 100 µM and the IC50 (Cytochrome P450 2C19) was > 100 µM. For the same compound, the “inhibition (INH)” value [10] was “Not Active”, the inhibition [11] was 18% and the Activity [12] was < 13%. The inhibition [13] was 9%, the Ki (D(2) dopamine receptor) was 0.24 µM and the IC50 (Cytochrome P450 1A2) was 100 µM. The Ki [14] was 6.25 µM, the Activity (Rattus norvegicus [15]) was “Active” and the solubility [16] was > 5000 µg/mL. It also gave a microsomal CLint at 20 µM [17] of 18 µL/min/mg, an inhibition [18] of 11% and a Ki (D(3) dopamine receptor) of 0.032 µM. The Activity [19] was “Non-Toxic”, the Ratio Ki (Homo sapiens [20]) was 70 and the Activity (Rattus norvegicus [21]) was “Active”. The inhibition [22] was 18%, the Activity [23] was “Non-Toxic” and the Ki [24] was 0.002 µM.

For `COc1ccc2c(c1)c(C1=CCNCC1)cn2S(=O)(=O)c1cncc2ccccc12`, the IC50 (Cytochrome P450 2D6) was > 100 µM, the Kp [1] was 0.1 to 0.6 and the Activity [2] was “Non-Toxic”. The Ki [3] was 5.01 µM, the inhibition [4] was 6% and the Activity [5] was “Non-Toxic”. For the same compound, the Kb [6] was 0.0056 µM, the Ratio Ki (Homo sapiens [7]) was 70 and the Ratio Ki (Homo sapiens [8]) was 70. The solubility [9] was > 5000 µg/mL, the IC50 (Cytochrome P450 2C9) was > 100 µM and the IC50 (Cytochrome P450 2C19) was > 100 µM. For the same compound, the “inhibition (INH)” value [10] was “Not Active”, the inhibition [11] was 21% and the Activity [12] was < 13%. It also gave an inhibition [13] of 15%, a Ki (D(2) dopamine receptor) of 3.32 µM and an IC50 (Cytochrome P450 1A2) of 100 µM. The Ki [14] was 7.83 µM, the Activity (Rattus norvegicus [15]) was “Active” and the solubility [16] was > 5000 µg/mL. For the same compound, the microsomal CLint at 20 µM [17] was 10 µL/min/mg, the inhibition [18] was 0% and the Ki (D(3) dopamine receptor) was 0.15 µM. The Activity [19] was “Non-Toxic”, the Ratio Ki (Homo sapiens [20]) was 70 and the Activity (Rattus norvegicus [21]) was “Active”. The inhibition [22] was 15%, the Activity [23] was “Non-Toxic” and the Ki [24] was 0.003 µM.
